Laboratory results taken from ChEMBL document CHEMBL5352442, “Structure-based design, synthesis and evaluation of a novel family of PEX5-PEX14 interaction inhibitors against Trypanosoma” (Eur J Med Chem, 2022).

Tested on: not listed separately
Test: Inhibition of biotinylated PEX5 (unknown origin)/N-terminal His-tagged Trypanosoma brucei PEX14 (19 to 84 residues) expressed in Escherichia coli BL21 by AlphaScreen assay
Procedure, shortened: (§1)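 Streptavidin donor and Ni-chelate acceptor beads each 5 μg/mL. Inhibitor serial dilutions at constant 5% DMSO.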

| SMILES | EC50 |
| --- | --- |
| CCN1C(=O)c2ccccc2Sc2cc(NC(=O)Cc3ccc(F)cc3)ccc21 | 230 µM |
| CC(C)N1C(=O)c2cccnc2Sc2cc(NC(=O)Cc3ccc(F)cc3)ccc21 | 1050 µM |
| O=C(Cc1ccc(F)cc1)Nc1ccc2c(c1)Oc1ccccc1C(=O)N2 | 11000 µM |
| COC(=O)N1C(=O)c2ccccc2Oc2cc(NC(=O)Cc3ccc(F)cc3)ccc21 | 480 µM |
| CS(=O)(=O)N1C(=O)c2ccccc2Oc2cc(NC(=O)Cc3ccc(F)cc3)ccc21 | 422 µM |
| CCN1C(=O)c2ccccc2Oc2cc(NS(=O)(=O)c3ccccc3)ccc21 | 935 µM |
| CCN1C(=O)c2ccccc2Oc2cc(NC(=O)Cc3ccc(F)cc3)ccc21 | 875 µM |
| COC(=O)CN1C(=O)c2ccccc2Oc2cc(NC(=O)Cc3ccc(F)cc3)ccc21 | 7230 µM |
| CCN1C(=O)c2ccccc2Oc2cc(NC(=O)[C@@H](N)c3ccccc3)ccc21 | 253 µM |
| CCN1C(=O)c2ccccc2Oc2cc(NC(=O)Cc3cccnc3)ccc21 | 843 µM |
| CCN1C(=O)c2ccccc2Oc2cc(NC(=O)[C@@H](NC(=O)OC(C)(C)C)c3ccccc3)ccc21 | 318 µM |
| CCN1C(=O)c2ccccc2Oc2cc(NC(=O)Cc3ccsc3)ccc21 | 825 µM |
| CCN1C(=O)c2ccccc2Oc2cc(NC(=O)Cn3nnc4ccccc43)ccc21 | 351 µM |
| CCN1C(=O)c2ccccc2Oc2cc(NC(=O)Cc3cnccn3)ccc21 | 741 µM |
| CC(C)N1C(=O)c2cccnc2[S+]([O-])c2cc(NC(=O)Cc3ccc(F)cc3)ccc21 (stereo unspecified) | 1730 µM |
| CCN1C(=O)c2ccccc2Oc2cc(NC(=O)Cc3ccc(Cl)cc3)ccc21 | 54 µM |
| CCN1C(=O)c2ccccc2Oc2cc(NC(=O)Cc3c[nH]c4ccccc34)ccc21 | 109 µM |
| CCN1C(=O)c2ccccc2Oc2cc(NC(=O)Cc3cccc(Cl)c3)ccc21 | 500 µM |
| CCN1C(=O)c2ccccc2Oc2cc(NC(=O)Cc3cccc4ccccc34)ccc21 | 69 µM |
| CCN1C(=O)c2ccccc2Oc2cc(NS(=O)(=O)Cc3ccccc3)ccc21 | 3630 µM |
| CCN1C(=O)c2ccccc2Oc2cc(NC(=O)Oc3ccccc3)ccc21 | 250 µM |
| CCN1C(=O)c2ccccc2Oc2cc(NC(=O)Cc3ccccc3)ccc21 | 1090 µM |

Tested on: not listed separately
Test: Binding affinity to Ni-NTA-ATTO647-labeled N-terminal His-tagged Trypanosoma cruzi PEX14 (19 to 84 residues) expressed in Escherichia coli BL21 assessed as dissociation constant by MST assay
Procedure, shortened: (§2)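 PEX14 N-terminal domain (aa 19–84, N-His), purified by Ni-NTA and then SEC in PBS, labeled with Ni-NTA-ATTO647 at protein:label 2:1 for 1 h at room temperature in the dark. Buffer: 50 mM Tris-HCl pH 7.4, 150 mM NaCl, 10 mM MgCl2, 0.0125% Tween 20. Labeled protein 200 nM with inhibitor serial dilution, 5% DMSO. Triplicates; Kd from MST fit; mean of n = 3.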

| SMILES | Kd |
| --- | --- |
| CCN1C(=O)c2ccccc2Sc2cc(NC(=O)Cc3ccc(F)cc3)ccc21 | 56 µM |
| CC(C)N1C(=O)c2cccnc2Sc2cc(NC(=O)Cc3ccc(F)cc3)ccc21 | 5 µM |
| COC(=O)N1C(=O)c2ccccc2Oc2cc(NC(=O)Cc3ccc(F)cc3)ccc21 | 258 µM |
| CS(=O)(=O)N1C(=O)c2ccccc2Oc2cc(NC(=O)Cc3ccc(F)cc3)ccc21 | 3000 µM |
| CCN1C(=O)c2ccccc2Oc2cc(NC(=O)Cc3cscn3)ccc21 | 1700 µM |
| CCN1C(=O)c2ccccc2Oc2cc(NS(=O)(=O)c3ccccc3)ccc21 | 12 µM |
| CCN1C(=O)c2ccccc2Oc2cc(NC(=O)Cc3ccc(F)cc3)ccc21 | 124 µM |
| CCN1C(=O)c2ccccc2Oc2cc(NC(=O)[C@@H](N)c3ccccc3)ccc21 | 10200 µM |
| CCN1C(=O)c2ccccc2Oc2cc(NC(=O)Cc3cccnc3)ccc21 | 3450 µM |
| CCN1C(=O)c2ccccc2Oc2cc(NC(=O)[C@@H](NC(=O)OC(C)(C)C)c3ccccc3)ccc21 | 2 µM |
| CCN1C(=O)c2ccccc2Oc2cc(NC(=O)Cc3ccsc3)ccc21 | 9 µM |
| CCN1C(=O)c2ccccc2Oc2cc(NC(=O)Cn3nnc4ccccc43)ccc21 | 3 µM |
| CCN1C(=O)c2ccccc2Oc2cc(NC(=O)Cc3ccc(Cl)cc3)ccc21 | 2800 µM |
| CCN1C(=O)c2ccccc2Oc2cc(NC(=O)Cc3c[nH]c4ccccc34)ccc21 | 9 µM |
| CCN1C(=O)c2ccccc2Oc2cc(NC(=O)Cc3cccc(Cl)c3)ccc21 | 64 µM |
| CCN1C(=O)c2ccccc2Oc2cc(NC(=O)Cc3cccc4ccccc34)ccc21 | 42 µM |
| CCN1C(=O)c2ccccc2Oc2cc(NS(=O)(=O)Cc3ccccc3)ccc21 | 252 µM |
| CCN1C(=O)c2ccccc2Oc2cc(NC(=O)Oc3ccccc3)ccc21 | 100000 µM |

Tested on: not listed separately
Test: Binding affinity to Ni-NTA-ATTO647-labeled N-terminal His-tagged Trypanosoma brucei PEX14 (19 to 84 residues) expressed in Escherichia coli BL21 assessed as dissociation constant by MST assay
Procedure, shortened: as §2

| SMILES | Kd |
| --- | --- |
| CCN1C(=O)c2ccccc2Sc2cc(NC(=O)Cc3ccc(F)cc3)ccc21 | 951 µM |
| CC(C)N1C(=O)c2cccnc2Sc2cc(NC(=O)Cc3ccc(F)cc3)ccc21 | 24 µM |
| COC(=O)N1C(=O)c2ccccc2Oc2cc(NC(=O)Cc3ccc(F)cc3)ccc21 | 369 µM |
| CS(=O)(=O)N1C(=O)c2ccccc2Oc2cc(NC(=O)Cc3ccc(F)cc3)ccc21 | 2 µM |
| CCN1C(=O)c2ccccc2Oc2cc(NC(=O)Cc3cscn3)ccc21 | 61000 µM |
| CCN1C(=O)c2ccccc2Oc2cc(NS(=O)(=O)c3ccccc3)ccc21 | 20 µM |
| CCN1C(=O)c2ccccc2Oc2cc(NC(=O)Cc3ccc(F)cc3)ccc21 | 131 µM |
| CCN1C(=O)c2ccccc2Oc2cc(NC(=O)[C@@H](N)c3ccccc3)ccc21 | 625 µM |
| CCN1C(=O)c2ccccc2Oc2cc(NC(=O)Cc3cccnc3)ccc21 | 1460 µM |
| CCN1C(=O)c2ccccc2Oc2cc(NC(=O)[C@@H](NC(=O)OC(C)(C)C)c3ccccc3)ccc21 | 380 µM |
| CCN1C(=O)c2ccccc2Oc2cc(NC(=O)Cc3ccsc3)ccc21 | 29 µM |
| CCN1C(=O)c2ccccc2Oc2cc(NC(=O)Cn3nnc4ccccc43)ccc21 | 14 µM |
| CCN1C(=O)c2ccccc2Oc2cc(NC(=O)Cc3cnccn3)ccc21 | 840 µM |
| CCN1C(=O)c2ccccc2Oc2cc(NC(=O)Cc3ccc(Cl)cc3)ccc21 | 385 µM |
| CCN1C(=O)c2ccccc2Oc2cc(NC(=O)Cc3c[nH]c4ccccc34)ccc21 | 13 µM |
| CCN1C(=O)c2ccccc2Oc2cc(NC(=O)Cc3cccc(Cl)c3)ccc21 | 44 µM |
| CCN1C(=O)c2ccccc2Oc2cc(NC(=O)Cc3cccc4ccccc34)ccc21 | 147 µM |
| CCN1C(=O)c2ccccc2Oc2cc(NS(=O)(=O)Cc3ccccc3)ccc21 | 158 µM |
| CCN1C(=O)c2ccccc2Oc2cc(NC(=O)Oc3ccccc3)ccc21 | 232 µM |

Tested on: not listed separately
Test: Inhibition of biotinylated PEX5 (unknown origin)/N-terminal His-tagged Trypanosoma cruzi PEX14 (19 to 84 residues) expressed in Escherichia coli BL21 by AlphaScreen assay
Procedure, shortened: as §1

| SMILES | EC50 |
| --- | --- |
| CCN1C(=O)c2ccccc2Sc2cc(NC(=O)Cc3ccc(F)cc3)ccc21 | 637 µM |
| CC(C)N1C(=O)c2cccnc2Sc2cc(NC(=O)Cc3ccc(F)cc3)ccc21 | 2290 µM |
| O=C(Cc1ccc(F)cc1)Nc1ccc2c(c1)Oc1ccccc1C(=O)N2 | 551 µM |
| CS(=O)(=O)N1C(=O)c2ccccc2Oc2cc(NC(=O)Cc3ccc(F)cc3)ccc21 | 10300 µM |
| CCN1C(=O)c2ccccc2Oc2cc(NS(=O)(=O)c3ccccc3)ccc21 | 778 µM |
| CCN1C(=O)c2ccccc2Oc2cc(NC(=O)Cc3ccc(F)cc3)ccc21 | 4590 µM |
| COC(=O)CN1C(=O)c2ccccc2Oc2cc(NC(=O)Cc3ccc(F)cc3)ccc21 | 4590 µM |
| CCN1C(=O)c2ccccc2Oc2cc(NC(=O)[C@@H](N)c3ccccc3)ccc21 | 421 µM |
| CCN1C(=O)c2ccccc2Oc2cc(NC(=O)Cc3cccnc3)ccc21 | 1230 µM |
| CCN1C(=O)c2ccccc2Oc2cc(NC(=O)[C@@H](NC(=O)OC(C)(C)C)c3ccccc3)ccc21 | 1610 µM |
| CCN1C(=O)c2ccccc2Oc2cc(NC(=O)Cc3ccsc3)ccc21 | 2360 µM |
| CCN1C(=O)c2ccccc2Oc2cc(NC(=O)Cn3nnc4ccccc43)ccc21 | 13000 µM |
| CCN1C(=O)c2ccccc2Oc2cc(NC(=O)Cc3cnccn3)ccc21 | 1930 µM |
| CCN1C(=O)c2ccccc2Oc2cc(NC(=O)Cc3ccc(Cl)cc3)ccc21 | 2370 µM |
| CCN1C(=O)c2ccccc2Oc2cc(NC(=O)Cc3c[nH]c4ccccc34)ccc21 | 677 µM |
| CCN1C(=O)c2ccccc2Oc2cc(NC(=O)Cc3cccc(Cl)c3)ccc21 | 2930 µM |
| CCN1C(=O)c2ccccc2Oc2cc(NC(=O)Cc3cccc4ccccc34)ccc21 | 4520 µM |
| CCN1C(=O)c2ccccc2Oc2cc(NS(=O)(=O)Cc3ccccc3)ccc21 | 6830 µM |
| CCN1C(=O)c2ccccc2Oc2cc(NC(=O)Oc3ccccc3)ccc21 | 3590 µM |
| CCN1C(=O)c2ccccc2Oc2cc(NC(=O)Cc3ccccc3)ccc21 | 788 µM |

Tested on: Trypanosoma brucei brucei
Test: Trypanocidal activity against bloodstream form of Trypanosoma brucei brucei incubated for 66 hrs by resazurin dye based assay
Assay type: functional, organism-based
Procedure, shortened: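 T. b. brucei Lister 427 bloodstream form in HMI-11 with 10% FBS, 37 °C, 5% CO2. Ten-point 1:1 serial dilutions in quadruplicate; final 2×10^3 parasites/mL. After 66 h, resazurin was added and plates incubated to 72 h. Fluorescence ex 530/em 585 nm, medium background subtracted, survival normalized to no-compound well. IC50 from sigmoidal nonlinear regression.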

| SMILES | IC50 |
| --- | --- |
| CCN1C(=O)c2ccccc2Sc2cc(NC(=O)Cc3ccc(F)cc3)ccc21 | 5.4 µM |
| CC(C)N1C(=O)c2cccnc2Sc2cc(NC(=O)Cc3ccc(F)cc3)ccc21 | 0.86 µM |
| O=C(Cc1ccc(F)cc1)Nc1ccc2c(c1)Oc1ccccc1C(=O)N2 | 20.7 µM |
| COC(=O)N1C(=O)c2ccccc2Oc2cc(NC(=O)Cc3ccc(F)cc3)ccc21 | 7.7 µM |
| CS(=O)(=O)N1C(=O)c2ccccc2Oc2cc(NC(=O)Cc3ccc(F)cc3)ccc21 | 19.3 µM |
| CCN1C(=O)c2ccccc2Oc2cc(NC(=O)Cc3cscn3)ccc21 | 57.5 µM |
| CCN1C(=O)c2ccccc2Oc2cc(NS(=O)(=O)c3ccccc3)ccc21 | 7.1 µM |
| CCN1C(=O)c2ccccc2Oc2cc(NC(=O)Cc3ccc(F)cc3)ccc21 | 8.12 µM |
| COC(=O)CN1C(=O)c2ccccc2Oc2cc(NC(=O)Cc3ccc(F)cc3)ccc21 | 11.6 µM |
| CCN1C(=O)c2ccccc2Oc2cc(NC(=O)[C@@H](N)c3ccccc3)ccc21 | 13.4 µM |
| CCN1C(=O)c2ccccc2Oc2cc(NC(=O)Cc3cccnc3)ccc21 | 29.4 µM |
| CCN1C(=O)c2ccccc2Oc2cc(NC(=O)[C@@H](NC(=O)OC(C)(C)C)c3ccccc3)ccc21 | 58.5 µM |
| CCN1C(=O)c2ccccc2Oc2cc(NC(=O)Cc3ccsc3)ccc21 | 8.3 µM |
| CCN1C(=O)c2ccccc2Oc2cc(NC(=O)Cn3nnc4ccccc43)ccc21 | 7.9 µM |
| CCN1C(=O)c2ccccc2Oc2cc(NC(=O)Cc3cnccn3)ccc21 | 47.6 µM |
| CCN1C(=O)c2ccccc2Oc2cc(NC(=O)Cc3ccc(Cl)cc3)ccc21 | 5.39 µM |
| CCN1C(=O)c2ccccc2Oc2cc(NC(=O)Cc3c[nH]c4ccccc34)ccc21 | 13.7 µM |
| CCN1C(=O)c2ccccc2Oc2cc(NC(=O)Cc3cccc(Cl)c3)ccc21 | 7.38 µM |
| CCN1C(=O)c2ccccc2Oc2cc(NC(=O)Cc3cccc4ccccc34)ccc21 | 6.35 µM |
| CCN1C(=O)c2ccccc2Oc2cc(NS(=O)(=O)Cc3ccccc3)ccc21 | 19.4 µM |
| CCN1C(=O)c2ccccc2Oc2cc(NC(=O)Oc3ccccc3)ccc21 | 52.8 µM |
| CCN1C(=O)c2ccccc2Oc2cc(NC(=O)Cc3ccccc3)ccc21 | 13.3 µM |
